# The list is not random: actives were taken first. Their share in the collection is about 2%.
# H9c2 TAG inh = inhibitors of triacylglycerol accumulation. H9c2 cells, Nile Red lipid (TAG) fluorescence; cells loaded with 200 µM oleic acid. hit rate 0.66% among 230,000. inhibition, % at 12.5 µM;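 active means pattern-corrected inhibition of lipid staining of at least 50% with the nuclear-stain viability signal not falling by more than 50%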;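 further: 0% = DMSO wells and 100% = triacsin C control wells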
# NTR1 agonist = NTR1 (human) agonism. P30989. NTR1-U2OS beta-arrestin-GFP spot imaging, agonist mode. activation, % at 20 µM. hit rate 0.17% among 330,000. AID 493036;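 active means activation at or above 40% of the spot to cytoplasm intensity ratio, with at least 20 cells analyzed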;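 further: 0% = DMSO without peptide and 100% = 100 nM NTR1 peptide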
# GRK2 inh = blocks RNA aptamer binding to human GRK2 | P25098 | inhibition of aptamer binding, % at 10 µM | hit rate 0.59% among 330,000 | bead flow cytometry, FAM-aptamer displacement from GRK2;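 active means inhibition of aptamer binding above 40%, roughly 3 SD of noise, on plates passing a quality check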;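 further: median bead fluorescence of bound FAM aptamer so fluorescent compounds give negative values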
# Target sequence (P25098 whole entry, looked up): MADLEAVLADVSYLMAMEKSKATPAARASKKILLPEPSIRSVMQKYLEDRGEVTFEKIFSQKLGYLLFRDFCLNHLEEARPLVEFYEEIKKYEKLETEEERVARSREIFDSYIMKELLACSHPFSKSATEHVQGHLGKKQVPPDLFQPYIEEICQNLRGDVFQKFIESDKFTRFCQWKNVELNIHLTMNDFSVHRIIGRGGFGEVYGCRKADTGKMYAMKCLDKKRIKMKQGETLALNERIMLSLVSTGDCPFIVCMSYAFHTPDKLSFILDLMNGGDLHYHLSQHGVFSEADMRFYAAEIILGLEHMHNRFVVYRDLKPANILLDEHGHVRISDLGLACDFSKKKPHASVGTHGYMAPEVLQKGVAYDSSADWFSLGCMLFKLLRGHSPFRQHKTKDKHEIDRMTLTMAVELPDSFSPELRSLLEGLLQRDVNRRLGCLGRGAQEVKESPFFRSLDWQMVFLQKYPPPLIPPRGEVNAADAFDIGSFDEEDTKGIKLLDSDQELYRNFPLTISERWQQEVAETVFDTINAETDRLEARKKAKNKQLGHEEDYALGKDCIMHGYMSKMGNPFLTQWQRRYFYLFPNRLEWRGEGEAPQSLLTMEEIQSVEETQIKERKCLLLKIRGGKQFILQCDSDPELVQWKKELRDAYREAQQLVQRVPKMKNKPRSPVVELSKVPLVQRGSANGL
# B2AR ag = agonists of human beta-2 adrenergic receptor inducing internalization; AID 504454; response, % (concentration not given with the values); Am2.2-beta2AR cells, FAP receptor internalization, flow cytometry; hit rate 0.43% among 340,000; P07550;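 active means response above a set limit, near 3 SD of response in nonfluorescent compounds, cut at about 42% in these data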
# Arrestin-AP2 inh = inhibitors of human beta-arrestin and AP2 interaction | FITC-arrestin peptide / GST-AP2 beads, flow cytometry; AP2 beta2 appendage carries R879A mutation | inhibition, % at 10 µM | hit rate 0.31% among 340,000 | AID 504490;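 active means inhibition above a set limit, near 3 SD of compounds lacking own fluorescence, cut at about 54% in these data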;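 further: plate controls were DMSO wells for no effect and 5 µM unlabelled arrestin peptide for full effect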
#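 System: GST-AP2 R879A glutathione beads. Medium: PBS with 0.05% Tween 20 and 0.1% BSA. Also added: FITC-arrestin peptide, 50 nM. Incubation: 12 min plus 1 h, RT. Measured by: high-throughput flow cytometry of beads, ex 488, em 535 nm. Evaluation: percent drop in bead-associated FITC signal.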
# Lipid droplet = modulators of hepatic lipid droplet formation; AML12 mouse hepatocytes, oleate lipid droplets, BODIPY imaging; inhibition, % at 6.5 µM; hit rate 0.4% among 240,000;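 active means lipid droplet intensity inhibited by at least 50%, with more than 500 cells counted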
#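 Test system: AML12 hepatocytes (mouse); reagent: oleate loading, 100 µM; dosing: one dose, 6.5 µM compound; incubation: overnight exposure; signal: fluorescence imaging, 20x objective, two fields per well; read-out basis: % inhibition of corrected integrated BODIPY droplet signal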
# NTR1 ag confirm = NTR1 (human) agonism, confirmed | shares compounds with NTR1 agonist | hit rate 38% among 480 | activation, % at 20 µM | AID 504550 | NTR1-U2OS beta-arrestin-GFP translocation imaging;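 active means mean activation at 20 µM of at least 40%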;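 further: 0% = DMSO without peptide and 100% = 100 nM NTR1 peptide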
# B2AR ag CP1 = activates human beta-2 adrenergic receptor; hit rate 25% among 1,100; percent response (surface receptor), % at 10 µM; shares compounds with B2AR ag; Am2.2-beta2AR cells, FAP surface receptor, flow cytometry; stronger effect = lower value;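 active means surface receptor percent response at or below 58%, roughly 3 SD from nonfluorescent compounds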
# FAP fluor counter = fluorescence artifact in beta-2AR agonist FAP counterscreen. shares compounds with B2AR ag. Am2.2 cells, FAP fluorogen flow cytometry; stronger effect = lower value. calls only at 10 µM. 1,100 tested, under 10 active;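 active means percent response below a set limit in fluorescence channel 1 and below 50% in channel 8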
# H9c2 TAG conf = triacylglycerol accumulation inhibition, confirmation; shares compounds with H9c2 TAG inh; H9c2 lipid accumulation, Nile Red fluorescence; cells loaded with 200 µM oleic acid; inhibition, % at 12.5 µM; hit rate 71% among 990;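 active means mean inhibition across replicates of 40% or more; inactive means mean inhibition below 40%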;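 further: plate controls were DMSO only wells for no effect and Triacsin C treated wells for full effect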
# Active calls of the source: *; i = inactive; · = no result shown.
SMILES,H9c2 TAG inh,NTR1 agonist,GRK2 inh,B2AR ag,Arrestin-AP2 inh,Lipid droplet,others
CCOc1ccc(C(=O)Nc2nnc(NC(=S)Nc3ccccc3)s2)cc1,50.7*,60.7*,0.0,102.8*,13.5,49.4,NTR1 ag confirm=45.7*;H9c2 TAG conf=41.7*
CCOc1cc(/C=C2/C(=O)ON=C2C)ccc1OCc1ccc(F)cc1,·,57.1*,0.0,27.3,44.5,·,NTR1 ag confirm=64.0*
O=C(CN1CC(=O)Oc2ccccc21)OCC(=O)c1ccccc1,·,0.4,0.0,9.8,1.0,16.6,
O=C(NC1CCc2ccccc21)c1cc(COc2cncc(Cl)c2)on1 (configuration not stated),-2.1,2.3,23.0,5.4,36.9,12.8,B2AR ag CP1=123.2;FAP fluor counter=i
N#Cc1cc(-c2ccccc2)nc(Oc2ccc(Cl)cc2)n1,·,13.5,0.0,44.3*,-6.0,-22.5,B2AR ag CP1=49.7*;FAP fluor counter=i
COc1cccc(CN2CCC(Oc3ccc(C(=O)N4CCCCC4)cc3)CC2)c1,·,0.5,0.0,18.7,1.2,-19.6,B2AR ag CP1=117.7;FAP fluor counter=i
COc1ccc2c(c1)CCC1(C)CC(=O)C(Br)=C21 (configuration not stated),-3.0,·,·,·,·,·,
COc1ccc(C(CCNCc2ccc(N(C)C)cc2)c2ccccc2OC)cc1 (configuration not stated),·,3.2,0.0,31.6,13.2,-10.4,B2AR ag CP1=100.0;FAP fluor counter=i
CCCCCC1CCC(c2n[nH]c(=S)n2C)CC1 (configuration not stated),10.0,3.4,0.0,-4.1,-5.3,-13.8,B2AR ag CP1=110.4;FAP fluor counter=i
Cc1cc(S(=O)(=O)N2CCCC2)ccc1OCC(=O)NC1CCCC1,-8.7,1.4,1.0,-0.9,51.9,-0.6,
COc1ccc(CC(=O)OCC(=O)Nc2ccc(C(=O)Nc3ccc(OC)cc3)cc2)cc1,0.8,-0.2,0.0,-6.0,-27.3,5.2,
N#Cc1ccc(C(=O)Nc2cc(S(=O)(=O)Nc3ccc(Cl)cc3)ccc2N2CCCCC2)cc1,·,6.4,0.0,43.8*,37.6,-33.2,B2AR ag CP1=102.9;FAP fluor counter=i
COc1ccc2sc(-c3ccc(S(C)(=O)=O)cc3)c(C#CCO)c2c1,4.9,56.6*,0.0,17.4,4.9,·,NTR1 ag confirm=56.8*
Cc1nn(-c2ccccc2)nc1-c1nnc(-c2ccc(C(F)(F)F)cc2)o1,-9.0,0.2,2.0,-2.2,-3.5,10.9,
CCCCCCCCCn1c2c(c(=N)c3c1CCC3)CCCC2,·,71.8*,·,80.1*,-11.4,-160.8,NTR1 ag confirm=79.1*;B2AR ag CP1=103.0;FAP fluor counter=i
N#Cc1cc(-c2ccccc2)nc(NN)n1,-2.4,2.4,0.0,-0.1,34.0,1.4,
CCOC(=O)c1c(NC(C)=O)sc2c(OCC(O)CN(CC)CC)c(Br)ccc12 (configuration not stated),68.7*,53.1*,0.0,18.8,17.0,6.3,NTR1 ag confirm=46.7*;H9c2 TAG conf=47.2*
Cc1ncc(CN2CCCC(C(=O)Nc3ccc(-c4cccc(F)c4)cc3)C2)cn1 (configuration not stated),4.6,1.1,0.0,90.7*,-8.7,7.6,B2AR ag CP1=20.9*;FAP fluor counter=i
COc1ccccc1C(CNC(=O)c1ccc(S(=O)(=O)NCc2ccco2)cc1)N(C)C (configuration not stated),·,-0.8,0.0,-0.7,4.3,-12.7,
CCOc1ccc(NC(=O)Cn2nnc(-c3ccccc3NC(=O)C3CC3)n2)cc1,71.9*,-1.5,0.0,-3.3,14.4,·,B2AR ag CP1=123.0;FAP fluor counter=i;H9c2 TAG conf=39.8
CCCNC(=O)C1(C)CCCN(C(=O)c2cccc(OC(F)(F)F)c2)C1 (configuration not stated),-4.6,·,·,·,·,·,
C=CCN1C(=O)c2oc3ccccc3c(=O)c2C1c1ccc(O)c(OC)c1 (configuration not stated),3.9,5.0,3.0,-13.6,15.4,·,B2AR ag CP1=123.2;FAP fluor counter=i
